These molecules were tested on RAW264.7 (assay: Antiinflammatory activity in mouse RAW264.7 cells assessed as inhibition of lipopolysaccharide-induced nitric oxide production at 50 uM pre-incubated for 4 hrs before LPS challenge for 24 hrs by Griess assay).
Format: functional
Method in brief: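 RAW 264.7 murine macrophages grown in DMEM with 10% FBS, 2 mmol/L L-glutamine, penicillin/streptomycin, 37 °C, 5% CO2. Cells (5 × 10^5/mL) preincubated 8 h, given compound at 10 or 50 μM for 4 h, then LPS (final 1 μg/mL) for 24 h. Nitrite in supernatant measured by Griess reagent, absorbance 570 nm, against sodium nitrite standard; expressed as % inhibition.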

Compound | inhibition at 50 µM [%]
C[C@@H]1O[C@@H](OC[C@H]2O[C@@H](Oc3c(-c4ccc(O)cc4)oc4cc(O[C@@H]5O[C@@H](C)[C@H](O)[C@@H](O)[C@H]5O)cc(O)c4c3=O)[C@H](O)[C@@H](O)[C@@H]2O)[C@H](O)[C@H](O)[C@H]1O | < 5
COc1cc(O)c2c(=O)c(O[C@@H]3O[C@H](COC(=O)C[C@@](C)(O)CC(=O)O)[C@H](O)[C@H](O)[C@H]3O)c(-c3ccc(O[C@@H]4O[C@H](CO)[C@@H](O)[C@H](O)[C@H]4O)cc3)oc2c1 [OXYTROFLAVOSIDE E] | < 5
CC1O[C@@H](OC[C@H]2O[C@@H](Oc3c(-c4ccc(O)cc4)oc4cc(O)cc(O)c4c3=O)C(O[C@@H]3O[C@H](C)[C@H](O)C(O)C3O)C(O)[C@H]2O)C(O)[C@@H](O)[C@H]1O (stereo partly specified) [MAURITIANIN] | < 5
C[C@@H]1O[C@@H](OC[C@H]2O[C@@H](Oc3c(-c4ccc(O)cc4)oc4cc(O)cc(O)c4c3=O)[C@H](O)[C@@H](O)[C@H]2O)[C@H](O)[C@H](O)[C@H]1O | < 5
O=C(/C=C/c1ccccc1)c1ccc(O)cc1O [2',4'-DIHYDROXYCHALCONE] | 40.1
COc1cc(O)c2c(=O)c(O[C@@H]3O[C@H](COC(=O)C[C@@](C)(O)CC(=O)O)[C@H](O)[C@H](O)[C@H]3O)c(-c3ccc(O)cc3)oc2c1 [OXYTROFLAVOSIDE D] | < 5
COc1cc(O)c2c(=O)c(O[C@@H]3O[C@H](CO)[C@H](O)[C@H](O)[C@H]3O[C@@H]3O[C@@H](C)[C@H](O)[C@@H](O)[C@H]3O)c(-c3ccc(O)cc3)oc2c1 [OXYTROFLAVOSIDE F] | < 5
COc1cc(O)c2c(=O)c(O[C@@H]3O[C@H](CO)[C@H](OC(=O)C[C@@](C)(O)CC(=O)O)[C@H](O)[C@H]3O[C@@H]3O[C@@H](C)[C@H](O)[C@@H](O)[C@H]3O)c(-c3ccc(O)cc3)oc2c1 [OXYTROFLAVOSIDE C] | < 5
COc1cc(O)c2c(=O)c(O[C@@H]3O[C@H](CO[C@@H]4O[C@@H](C)[C@H](O)[C@@H](O)[C@H]4O)[C@H](O)[C@H](O)[C@H]3O[C@@H]3O[C@@H](C)[C@H](O)[C@@H](O)[C@H]3O)c(-c3ccc(O)cc3)oc2c1 [OXYTROFLAVOSIDE G] | < 5
COc1cc(O)c2c(=O)c(O[C@@H]3O[C@H](COC(=O)C[C@@](C)(O)CC(=O)O)[C@H](O)[C@H](O)[C@H]3O[C@@H]3O[C@@H](C)[C@H](O)[C@@H](O)[C@H]3O)c(-c3ccc(O)cc3)oc2c1 [OXYTROFLAVOSIDE A] | < 5
COc1cc(O)c2c(=O)c(O[C@@H]3O[C@H](CO)[C@H](O)[C@H](OC(=O)C[C@@](C)(O)CC(=O)O)[C@H]3O[C@@H]3O[C@@H](C)[C@H](O)[C@@H](O)[C@H]3O)c(-c3ccc(O)cc3)oc2c1 [OXYTROFLAVOSIDE B] | < 5

Reference: ChEMBL document CHEMBL2069237, “3-Hydroxy-3-methylglutaryl flavonol glycosides from Oxytropis falcata” (2012)
